From ChEMBL document CHEMBL1671787, “2-Aminothiazoles as therapeutic leads for prion diseases” (J Med Chem, 2011) come the findings set out here.

The nature of data set [1]: Antiprion activity against PrPsc infected in dividing mouse ScN2a-cl3 cells assessed as reduction in prion load after 5 days by ELISA. Conditions: N2a-cl3, 120 h; call rule not given here. In kind it is cell-based. Summed up:
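ScN2a (RML-infected N2a) cells seeded at 40,000 cells/well in MEM with 10% FBS, GlutaMax, 500 µg/mL geneticin. Compounds added 4 h after seeding, 0.5% final DMSO. Incubated 5 days at 37 °C, 5% CO2. Lysates captured on D18-coated ELISA plates overnight at 4 °C, then HRP-D13 antibody 1 h. EC50 is the mean of three determinations.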

Data set [2] has as its system MDCK. As to the kind of experiment: Permeability across basolateral to apical side MDR1-expressing MDCK cells. Conditions: dog. It counts as ADME, cell-based, Canis lupus familiaris. An outline of the steps:
(§1)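 MDR1-MDCK monolayers grown 5–10 days on 1 µm filters. Compound at 10 µM in HBSS pH 7.4 with 25 mM HEPES and 0.05% PS80, added to the apical or basolateral donor chamber. Receiver samples taken every 20 min and quantified by HPLC/UV/MS. Permeability coefficients calculated per interval and averaged; run in duplicate.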

In another data set the test system is Liver microsomes. As to the kind of experiment: Metabolic stability in rat liver microsomes assessed as half life by LC-MS/MS analysis. In kind it is ADME, Microsome. Summed up: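 Compound at 1 µM final (0.6% acetonitrile, 0.01% DMSO) in PBS pH 7.4. Incubated with rat hepatic microsomes (~0.3 mg/mL), 1 mM NADPH and 4 mM UDPGA or PBS at 37 °C. Samples taken at 0, 1, 10, 30 and 60 min and quenched in acetonitrile with carbamazepine internal standard. Remaining parent measured by LCMS; duplicate incubations. Midazolam and 4-nitrophenol served as controls.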
In general terms: Liver microsomes are vesicles of endoplasmic reticulum, rich in cytochrome P450 enzymes.

Data set [3] concerns MDCK. As to the kind of experiment: Permeability across apical to basolateral side MDR1-expressing MDCK cells. Conditions: dog. It counts as ADME, cell-based, Canis lupus familiaris. Summed up: as §1
Data set [4] concerns Brain. As to the kind of experiment: Drug uptake in FVB mouse brain at 130 mg/kg/day, po administered as part of liquid diet for 3 days. It counts as ADME, organism-based. The arrangement: route oral. To be noted: in vivo, 72 h. An outline of the steps: (§2)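 Wild-type FVB mice (~25 g), three per dose group sharing a cage. Compound was dissolved in PEG400 and diluted into a liquid diet of homogenized rodent feed, cocoa and water. Diet given ad libitum for 3 days; daily dose estimated from ~20 mL/day intake. Doses were 0, 40, 80, 130 or 210 mg/kg/day. After CO2 euthanasia, brain was homogenized with four-fold water and measured by LC-MS.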

A further data set has as its system Nucleic Acid. The data set is described as follows: Ratio of drug level in FVB mouse to EC50 for PrPsc. Summed up:
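Brain (and plasma) levels in wild-type FVB mice given 0, 40, 80, 130 or 210 mg/kg/day for 3 days in liquid rodent diet (PEG400 stock diluted with feed, cocoa, water), 3 mice per dose. At an arbitrary point after feeding (pseudo steady-state), brain homogenised and assayed by LC-MS. Levels set against the mean EC50 from 3 determinations in ScN2a-cl3 cells (5-day PrPSc ELISA).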

Data set [5] concerns Brain. The data set is described as follows: Drug uptake in FVB mouse brain at 40 to 210 mg/kg/day, po administered as part of liquid diet for 3 days. In kind it is ADME, organism-based. Details: route oral. Conditions: in vivo, 72 h. An outline of the steps:
as §2

Turning to `Cc1cccc(Nc2nc(-c3cc(-c4ccccc4)no3)cs2)n1`, in data set [1], the EC50 worked out at 0.82 µM. Still for that read-out and setting: for `FC(F)(F)c1csc(Nc2cc3ccccc3cn2)n1` the value was 8.66 µM; for `FC(F)(F)Oc1ccc(-c2csc(Nc3cc4ccccc4cn3)n2)cc1`, over 32 µM. Take `c1ccc2cc(Nc3nc(-c4ccncc4)cs3)ncc2c1`: the EC50 in data set [1] is 0.31 µM. The same measure, in the same setting: for `COc1ccnc(Nc2nc(-c3cc(-c4ccccc4)no3)cs2)c1` the value was 0.25 µM; for `CNc1nc(-c2ccc(OC)c(OC)c2)cs1`, over 32 µM. For `Cc1ccc(Nc2nc(-c3c(-c4ccccc4)noc3C)cs2)nc1`, the permeability in the data set with MDCK [2] came to 8.6 ×10⁻⁶ cm/s; in the data set with MDCK [3], 11.2 ×10⁻⁶ cm/s. For the same molecule, the t1/2 in the data set on Liver microsomes was found to be 19 min. In addition, in data set [1], the EC50 is over 26 µM. On to `COc1ccc(-c2csc(Nc3cccc(C)n3)n2)cc1OC`, for which the EC50 in data set [1] turned out to be 3.01 µM. Same read-out and setting: for `COc1ccc(-c2csc(N(C)c3cc4ccccc4cn3)n2)cc1OC` the value was 0.14 µM.

In the case of `COc1ccc(-c2csc(C(=O)Nc3cc4ccccc4cn3)n2)cc1OC`, the EC50 in data set [1] was over 10 µM. Still for that read-out and setting: for `Cc1csc(Nc2cc3ccccc3cn2)n1` the value was over 32 µM. As for `COc1ccc(-c2csc(Nc3cccc4ccccc34)n2)cc1OC`, in data set [1], the EC50 was over 32 µM.

As to `c1ccc(-c2cc(-c3csc(Nc4ccncc4)n3)on2)cc1`, in data set [1], the EC50 turned out to be 4.42 µM. Same read-out and setting: for `c1ccc(-c2csc(Nc3cc4ccccc4cn3)n2)cc1` the value was 3.08 µM; for `COc1ccc(-c2csc(NC(=O)c3cc4ccccc4cn3)n2)cc1OC`, 8.18 µM; for `Cc1ccc(Nc2nc(C)cs2)nc1`, over 32 µM. Same read-out and setting: for `COc1ccc(NC(=O)c2csc(Nc3ccc(C)cn3)n2)cc1OC` the value was 2.44 µM; for `Cc1ccnc(Nc2nc(-c3cc(-c4ccccc4)no3)cs2)c1`, 1.27 µM. For `Cc1ccc(Nc2nc(-c3ccncc3)cs2)nc1`, the permeability stood at 42.3 ×10⁻⁶ cm/s in the data set on MDCK [2] and 32.6 ×10⁻⁶ cm/s in the data set with MDCK [3]. The t1/2 in the data set on Liver microsomes is recorded as 20 min. Moreover, the EC50 in data set [1] is 1.57 µM. For the molecule `Cc1ccc(Nc2nc(-c3ccc(-c4ccccn4)s3)cs2)nc1`, the EC50 in data set [1] was 1.23 µM.

As for `COc1ccc(-c2csc(Nc3cc4ccccc4cn3)n2)cc1OC`, the t1/2 in the data set with Liver microsomes was 83 min. In the case of `COc1ccc(-c2csc(Nc3ccc4ccccc4n3)n2)cc1OC`, the values for the permeability in the data set with MDCK [2] and with MDCK [3] were 8.9 ×10⁻⁶ cm/s and 9.2 ×10⁻⁶ cm/s, respectively. In the data set on Liver microsomes, the t1/2 came to 69 min. Moreover, in data set [1], the EC50 is 0.43 µM. Consider `c1ccc(-c2ccc(-c3csc(Nc4cc5ccccc5cn4)n3)s2)nc1`, for which, in data set [1], the EC50 was found to be 2.01 µM. As to `c1ccc(-c2cc(-c3csc(Nc4ccccn4)n3)on2)cc1`, the EC50 in data set [1] stood at 0.6 µM. Regarding `COc1ccccc1-c1csc(Nc2ccc(C)cn2)n1`, the EC50 in data set [1] is over 29 µM. Still for that read-out and setting: for `c1ccc(-c2cc(-c3csc(Nc4cc5ccccc5cn4)n3)on2)cc1` the value was 0.8 µM.

In the case of `Cc1ccc(Nc2nc(-c3ccccc3)cs2)nc1`, the t1/2 in the data set on Liver microsomes is recorded as 10 min. Moreover, the EC50 in data set [1] is 7.88 µM. For `COc1ccc(-c2csc(Nc3ccc(C)cn3)n2)cc1OC`, the EC50 in data set [1] came to 0.79 µM. Same read-out and setting: for `Cc1ccc(Nc2nc3c(s2)Cc2ccccc2-3)nc1` the value was 2.44 µM. Take `COc1ccc(-c2csc(Nc3ccc(C(F)(F)F)cn3)n2)cc1OC`: the permeability is 8.7 ×10⁻⁶ cm/s in the data set with MDCK [2] and 9.4 ×10⁻⁶ cm/s in the data set with MDCK [3]. Also, the t1/2 in the data set on Liver microsomes turned out to be 150 min. For the same molecule, in data set [1], the EC50 amounted to 2.53 µM. Consider `COc1ccc(-c2csc(Nc3ncccc3C)n2)cc1OC`, for which, in data set [1], the EC50 is 7.29 µM. Consider `COc1ccc(Nc2nc(-c3cc(-c4ccccc4)no3)cs2)nc1`, for which the EC50 in data set [1] came out at 0.23 µM.

Take `COc1ccc(Nc2nc(-c3ccc(OC)c(OC)c3)cs2)nc1`: the t1/2 in the data set with Liver microsomes is 45 min.

On to `COc1ccc(-c2csc(N(C(C)=O)c3cc4ccccc4cn3)n2)cc1OC`, for which the EC50 in data set [1] worked out at 0.081 µM.

Take `COc1ccc(-c2csc(Nc3cc4ccccc4cn3)n2)cc1`: the EC50 in data set [1] came out at 0.34 µM. In the case of `COc1ccc(-c2csc(Nc3cc(C)ccn3)n2)cc1OC`, the EC50 in data set [1] worked out at 1 µM. `COc1ccc(-c2csc(Nc3ccc(C)cn3)n2)cc1`: the EC50 in data set [1] was determined as 3.03 µM. In the case of `COc1ccc(-c2csc(Nc3ccc4ccccc4c3)n2)cc1OC`, in data set [1], the EC50 came out at 0.39 µM. Turning to `Cc1ccc(Nc2nc(-c3ccccn3)cs2)nc1`, in data set [1], the EC50 was 0.86 µM. Same read-out and setting: for `COc1ccc(-c2csc(Nc3ncccn3)n2)cc1OC` the value was 3.93 µM; for `COc1cc2c(cc1OC)-c1nc(Nc3ccc(C)cn3)sc1C2`, 5.59 µM. Same read-out and setting: for `COc1ccc(-c2csc(Nc3cnccn3)n2)cc1OC` the value was 15.6 µM. For `Cc1ccc(Nc2nc(-c3cc(-c4ccccc4)no3)cs2)nc1`, the Drug uptake result with Brain [4] and in the data set on Brain [5] was “Active” in each case. For the same molecule, in the data set with Nucleic Acid, the Ratio came to 25. Also, the values for the permeability in the data set on MDCK [2] and in the data set on MDCK [3] were 8.3 ×10⁻⁶ cm/s and 6.8 ×10⁻⁶ cm/s, respectively. Also, in the data set with Liver microsomes, the t1/2 is 151 min. The EC50 in data set [1] stood at 0.94 µM.

In general, EC50 refers to the concentration that produces a half-maximal response.
